Screening data: PubChem BioAssay, Johns Hopkins Ion Channel Center
Kir21 block: blocks the mouse Kir2.1 inward-rectifier potassium channel; 310,000 compounds, 0.85% hits; B-score at 10 µM; HEK293-Kir2.1, FluxOR thallium flux fluorescence; active compounds read low; P35561;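 active = fluorescence ratio B-score at or below minus 3 SD of library scores, with starting-brightness B-score within 2 SD, cut at about -4.2 in these data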;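 note: channel flux triggered by added potassium and thallium sulfate stimulus; B-score of peak minus minimum fluorescence over baseline after thallium stimulus; more negative B-score means stronger Kir2.1 block with less thallium influx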
Target sequence (P35561 whole entry, looked up): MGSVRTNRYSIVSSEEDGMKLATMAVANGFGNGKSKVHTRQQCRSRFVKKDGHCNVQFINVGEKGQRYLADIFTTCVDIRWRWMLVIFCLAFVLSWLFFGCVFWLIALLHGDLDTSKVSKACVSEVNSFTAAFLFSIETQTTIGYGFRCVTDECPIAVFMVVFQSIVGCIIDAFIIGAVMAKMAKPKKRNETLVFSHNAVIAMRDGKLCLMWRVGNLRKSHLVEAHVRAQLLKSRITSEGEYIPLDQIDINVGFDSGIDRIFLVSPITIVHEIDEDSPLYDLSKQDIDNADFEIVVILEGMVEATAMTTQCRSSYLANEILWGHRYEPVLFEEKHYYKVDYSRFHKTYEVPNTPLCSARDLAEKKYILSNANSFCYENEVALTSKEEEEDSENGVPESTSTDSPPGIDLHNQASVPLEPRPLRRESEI
KCNQ1 block: inhibitors of human KCNQ1 potassium channel; 310,000 compounds, 1.3% hits; AID 2642; B-score at 10 µM; CHO-K1 KCNQ1, FluxOR thallium flux fluorescence; active compounds read high;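 active = compounds whose thallium flux B-score, printed positive for inhibition, exceeds three library SD while starting fluorescence stays within three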;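 note: channel opened by potassium depolarization with thallium stimulus after 20 min compound exposure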
KCNQ1 act: potentiates or activates the human KCNQ1 potassium channel. P51787. CHO-K1 KCNQ1, thallium flux FluxOR fluorescence; active compounds read high. B-score at 10 µM. 310,000 compounds, 0.35% hits;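 active = fluorescence ratio B-score, a plate-corrected score, at least three library SD, with initial intensity B-score within 5 SD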
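System: CHO-K1 cells stably expressing KCNQ1 / Medium: assay buffer for compound exposure, DMSO matched across wells / Reagent: thallium- and potassium-containing depolarizing buffer / Compound: one concentration, matched DMSO / Incubation: 20 min compound pretreatment at room temperature / Measured by: kinetic FluxOR fluorescence, 10 s baseline plus 110 s post-stimulus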
KCNK9 block: blocks the human KCNK9 two-pore domain potassium channel; Q9NPC2; 310,000 compounds, 1.2% hits; B-score at 10 µM; HEK293 KCNK9, FluxOR thallium flux fluorescence; active compounds read low;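 active = ratio B-score over 3 SD below the library mean, with starting fluorescence within 5 SD of its mean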;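 note: negative B-score means less thallium flux so channel inhibition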
hERG protect: hERG (human) protection from proarrhythmic block | Q12809 | CHO-hERG, FluxOR thallium flux, dofetilide IC70 present | activation (rescue from dofetilide block), less the hit threshold, % at 10 µM | 310,000 compounds, 0.51% hits;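 active = activation above the mean of controls blocked by dofetilide plus 5 SD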;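 note: thallium influx through hERG after potassium depolarization seen as dye fluorescence rise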
KCNK3 block: human KCNK3 channel inhibition, primary screen; O14649; CHO-KCNK3 thallium flux, FluxOR fluorescence; active compounds read low; B-score at 10 µM; 340,000 compounds, 0.84% hits;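 active = B-score under library mean minus 4 SD, starting fluorescence ratio at most library mean plus 5 SD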;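 note: more negative B-score means stronger inhibition of thallium flux through KCNK3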
KCNK9 block conf: confirmation of human KCNK9 potassium channel inhibitors; shares compounds with KCNK9 block; HEK293 KCNK9 cells, FluxOR thallium flux fluorescence; inhibition, % at 10 µM; 4,900 compounds, 43% hits; AID 492992;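 active = thallium signal inhibited by more than 5 SD of the compound-free buffer control wells, on both duplicate plates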;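 note: 0% = assay buffer control wells without compound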
Kir2-1 spec: selectivity of KCNK9 modulators against mouse Kir2.1 | shares compounds with KCNK9 block | Kir2.1 cells, FluxOR thallium flux fluorescence | inhibition, % at 10 µM | 4,900 compounds, 4% hits;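 active = thallium signal drop more than 5 SD beyond the mean of the no-compound control wells, seen in both duplicate plates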;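 note: signal is fluorescence rise after thallium addition divided by baseline fluorescence; plate controls were assay buffer only for no effect and full block by chlorpromazine control for full effect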
KCNK9 uninduced: second counter-screen for KCNK9 modulators: effect in non-induced cells; non-induced KCNK9-HEK293, FluxOR thallium flux; 4,900 compounds, 40% hits; inhibition, % at 10 µM; shares compounds with KCNK9 block; AID 492997;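 active = thallium signal drop beyond 5 SD of the untreated control mean, on both duplicate plates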;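 note: plate controls were buffer only IC0 wells for no effect and SID17386958 at its maximal inhibitory level for full effect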
The depositor's hits bear a star. This is a sample that favours compounds with a hit; in the whole collection about 3.8% have one here.

What do the screens show for `CC/C(=N/Nc1ccccc1Cl)c1cnnc(-c2ccccc2)n1`?
Kir21 block: -0.4; KCNQ1 block: inactive; KCNQ1 act: inactive; KCNK9 block: -13*; hERG protect: -17; KCNK3 block: inactive; KCNK9 block conf: inactive; Kir2-1 spec: inactive; KCNK9 uninduced: 38%*

How did O=S(=O)(c1ccc(F)cc1)N1CC2CCCN2c2ccc(C(F)(F)F)cc21 (configuration not stated) do in these assays?
Kir21 block: 0.48; KCNQ1 block: inactive; KCNQ1 act: inactive; KCNK9 block: -13*; hERG protect: -12; KCNK3 block: inactive; KCNK9 block conf: 30%*; Kir2-1 spec: inactive; KCNK9 uninduced: 42%*

What do the screens show for `N#C/C(=C/c1ccc(N2CCCC2)c([N+](=O)[O-])c1)c1nc2ccccc2[nH]1`?
Kir21 block: -2.2; KCNQ1 block: inactive; KCNQ1 act: inactive; KCNK9 block: inactive; hERG protect: -19; KCNK3 block: inactive

What do the screens show for `O=C1NC[C@H](Cc2ccccc2)N(C[C@H]2CCCN2C[C@H](Cc2ccccc2)N2C[C@H](Cc3ccccc3)N(CCc3ccccc3)C(=O)C2=O)C1=O`?
KCNK3 block: inactive

Results for COc1ccc(CCNCC(O)COc2cccc(Br)c2)cc1OC (configuration not stated) ?
Kir21 block: -1.4; KCNQ1 block: inactive; KCNQ1 act: inactive; KCNK9 block: inactive; hERG protect: -7; KCNK3 block: inactive

How did CCN(CC)CCNC(=O)/C(=N\O)c1ccccn1 do in these assays?
Kir21 block: -1; KCNQ1 block: inactive; KCNQ1 act: inactive; KCNK9 block: inactive; hERG protect: -11; KCNK3 block: inactive

What do the screens show for `Cc1ccc(S(=O)(=O)NN2C(=O)/C(=C/c3ccccn3)SC2=S)cc1`?
Kir21 block: 1.2; KCNQ1 block: inactive; KCNQ1 act: inactive; KCNK9 block: inactive; hERG protect: -3; KCNK3 block: inactive

How did COc1cccc2c1-c1c(C(=O)O)cccc1C2=O do in these assays?
Kir21 block: -1.4; KCNQ1 block: inactive; KCNQ1 act: inactive; KCNK9 block: inactive; hERG protect: -9; KCNK3 block: inactive; KCNK9 block conf: inactive; Kir2-1 spec: inactive; KCNK9 uninduced: inactive

What do the screens show for `O=C1OC(OC2CCCCC2)(c2ccccc2)c2ccccc21` (configuration not stated)?
Kir21 block: 0.58; KCNQ1 block: inactive; KCNQ1 act: inactive; KCNK9 block: -18*; hERG protect: -7; KCNK3 block: inactive; KCNK9 block conf: 76%*; Kir2-1 spec: inactive; KCNK9 uninduced: 60%*

How did Cc1ccc(C(=O)O)cc1NC(=O)c1ccc2c(c1)C(=O)N(c1ccc([N+](=O)[O-])cc1)C2=O do in these assays?
Kir21 block: 0.43; KCNQ1 block: inactive; KCNQ1 act: inactive; KCNK9 block: inactive; hERG protect: 0; KCNK3 block: inactive

What do the screens show for `O=C1c2[nH]nc(-c3ccccc3O)c2C(c2cccc(O)c2)N1Cc1ccco1` (configuration not stated)?
Kir21 block: -0.55; KCNQ1 block: inactive; KCNQ1 act: inactive; KCNK9 block: -8.4*; hERG protect: -15; KCNK3 block: inactive; KCNK9 block conf: 26%*; Kir2-1 spec: inactive; KCNK9 uninduced: 30%*

Results for O=S(=O)(c1ccc(Br)s1)N1CCN(Cc2ccc3c(c2)OCO3)CC1 ?
Kir21 block: 0.68; KCNQ1 block: inactive; KCNQ1 act: inactive; KCNK9 block: inactive; hERG protect: -3; KCNK3 block: inactive; KCNK9 block conf: inactive; Kir2-1 spec: inactive; KCNK9 uninduced: inactive

What do the screens show for `Cc1ccc(S(=O)(=O)N/N=C/c2ccc(OS(=O)(=O)c3ccc(C)c([N+](=O)[O-])c3)cc2)cc1`?
Kir21 block: -2.7; KCNQ1 block: inactive; KCNQ1 act: inactive; KCNK9 block: inactive; hERG protect: -10; KCNK3 block: inactive; KCNK9 block conf: inactive; Kir2-1 spec: inactive; KCNK9 uninduced: inactive

How did COc1ccc(/C=C2\SC(=S)N(C(Cc3ccccc3)C(=O)O)C2=O)cc1 (configuration not stated) do in these assays?
Kir21 block: 0.32; KCNQ1 block: inactive; KCNQ1 act: inactive; KCNK9 block: inactive; hERG protect: -15; KCNK3 block: inactive; KCNK9 block conf: inactive; Kir2-1 spec: inactive; KCNK9 uninduced: inactive

Results for COc1ccc(N(CCCN2C(=O)c3cccc4cccc(c34)C2=O)C(=O)c2cccnc2)cc1 ?
Kir21 block: -0.2; KCNQ1 block: inactive; KCNQ1 act: inactive; KCNK9 block: inactive; hERG protect: -8; KCNK3 block: inactive; KCNK9 block conf: inactive; Kir2-1 spec: inactive; KCNK9 uninduced: inactive

Results for CCOc1ccc(C(C)NC(=S)NCc2ccc(F)cc2)cc1 (configuration not stated) ?
Kir21 block: 1.6; KCNQ1 block: inactive; KCNQ1 act: inactive; KCNK9 block: inactive; hERG protect: -7; KCNK3 block: inactive

How did COc1cc(/C=C2\SC(=S)N(CCC(=O)Nc3ccccn3)C2=O)cc(OC)c1OC do in these assays?
Kir21 block: 0.01; KCNQ1 block: inactive; KCNQ1 act: inactive; KCNK9 block: -8.3*; hERG protect: -12; KCNK3 block: inactive; KCNK9 block conf: inactive; Kir2-1 spec: inactive; KCNK9 uninduced: inactive

What do the screens show for `CC(C)NC(=O)CCCc1cn(C)c2ccccc12`?
Kir21 block: 1.1; KCNQ1 block: inactive; KCNQ1 act: inactive; KCNK9 block: inactive; hERG protect: 1; KCNK3 block: inactive

What do the screens show for `CC(C)N1C(=O)C(Cc2nc3ccccc3c(=O)n2-c2ccccc2)c2ccccc21` (configuration not stated)?
Kir21 block: -0.9; KCNQ1 block: inactive; KCNQ1 act: inactive; KCNK9 block: inactive; hERG protect: -6; KCNK3 block: inactive; KCNK9 block conf: inactive; Kir2-1 spec: inactive; KCNK9 uninduced: inactive

What do the screens show for `C(=N\N1CCN(Cc2cccc3ccccc23)CC1)/c1cccs1`?
Kir21 block: 0.69; KCNQ1 block: inactive; KCNQ1 act: inactive; KCNK9 block: inactive; hERG protect: -4; KCNK3 block: inactive; KCNK9 block conf: inactive; Kir2-1 spec: inactive; KCNK9 uninduced: inactive
